Laboratory results: ChEMBL document CHEMBL5380783, “N-Substituted l-Iminosugars for the Treatment of Sanfilippo Type B Syndrome” (J Med Chem, 2023)
Calls of active or inactive are those of the source. The rule behind the calls is not given here.

Key:
SK-N-BE(2) [1] = assay: Inhibition of lysosomal defects in NAGLU-silenced human SK-NBE cell clones assessed as reduction in accumulation of enlarged LAMP1-positive lysosomal structures within the cytoplasm at 20 uM incubated for 48 hrs by LAMP1 staining based indirect immunofluorescence assay; type: functional
In short: (§1)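 Control and NAGLU-silenced SK-NBE clones grown on coverslips with 20 μM compound for 48 h. Fixed in 3.7% formaldehyde, permeabilized with saponin/BSA buffer, stained with anti-Lamp1 or anti-HS 10E4 for 1 h, then Alexa secondaries. Confocal imaging with 63× objective. Scored as percent cells with enlarged Lamp1 structures or membrane HS, plus mean fluorescence intensity, over 50 random cells from three experiments.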

SK-N-BE(2) [2] = assay: Effect on lysosome size and distribution in human SK-NBE cell clone assessed as at 20 uM incubated for 48 hrs by LAMP1 staining based indirect immunofluorescence assay; type: functional; in short: as §1
IB3-1 [3] = assay: Cytotoxicity against human IB3-1 cells assessed as induction of apoptosis upto 100 uM; type: toxicity, cell-based; details: ib3-1, 100 µM
HaCaT [4] = assay: Cytotoxicity against human HaCaT cells assessed as induction of apoptosis upto 100 uM; type: toxicity, cell-based
[5] = Cytotoxicity against human CuFi cells assessed as induction of apoptosis upto 100 uM; type: toxicity, cell-based
IB3-1 [6] = assay: Antiproliferative activity against human IB3-1 cells upto 100 uM; type: toxicity, cell-based; details: ib3-1, 100 µM
HaCaT [7] = assay: Antiproliferative activity against human HaCaT cells upto 100 uM; type: toxicity, cell-based
[8] = Antiproliferative activity against human CuFi cells upto 100 uM; type: toxicity, cell-based
SK-N-BE(2) [9] = assay: Inhibition of heparan sulfate accumulation on cell membrane in NAGLU-silenced human SK-NBE cells clone at 20 uM incubated for 48 hrs by indirect immunofluorescence staining analysis; type: functional, cell-based; in short: as §1
SK-N-BE(2) [10] = assay: Effect on heparan sulfate changes in human SK-NBE cell membrane at 20 uM incubated for 48 hrs by indirect immunofluorescence staining analysis; type: functional, cell-based; in short: as §1
Fibroblast [11] = assay: Inhibition of lysosomal defects in Sanfilippo-B patient derived human fibroblast cells assessed as reduction in accumulation of enlarged LAMP1-positive lysosomal structures within the cytoplasm at 20 uM incubated for 48 hrs by LAMP1 staining based indirect immunofluorescence assay; type: functional, cell-based
In short: (§2)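 HDFa, MPS IIIA, MPS IIIB and MPS I patient fibroblasts in DMEM, 10% FBS, grown 48 h on coverslips with 20 μM compound. Double immunostained for HS (10E4) and Lamp1 with DAPI, confocal imaging. Mean fluorescence intensity expressed relative to untreated cells (d-enantiomers: percent positive cells), 50 random cells from three experiments.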

Fibroblast [12] = assay: Inhibition of lysosomal defects in Sanfilippo-B patient derived human fibroblast cells assessed as reduction in more concentrated lysosomal distribution in the perinuclear region of the cytoplasm at 20 uM incubated for 48 hrs by LAMP1 staining based indirect immunofluorescence assay; type: functional, cell-based; in short: as §2
Fibroblast [13] = assay: Inhibition of lysosomal defects in Sanfilippo-B patient derived human fibroblast cells assessed as dispersion of lysosomes all over the cytoplasm at 20 uM incubated for 48 hrs by LAMP1 staining based indirect immunofluorescence assay; type: functional, cell-based; in short: as §2
Fibroblast [14] = assay: Effect on heparan sulfate changes in human fibroblast cells at 20 uM incubated for 48 hrs by indirect immunofluorescence staining analysis; type: functional, cell-based; in short: as §2
HeLa [15] = assay: Inhibition of heparan sulfate accumulation on cell membrane in human HeLa cells at 20 uM incubated for 48 hrs by indirect immunofluorescence staining analysis; type: functional, cell-based
In short: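 HeLa cells grown 48 h with compound, then immunostained with anti-HS antibody 10E4 to gauge membrane HS.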

HeLa [16] = assay: Cytotoxicity against human HeLa cells assessed as reduction in cell viability at 20 uM incubated for 48 hrs by trypan blue exclusion method; type: functional, cell-based
In short: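 HeLa cells seeded at 100,000 per well and grown overnight in complete RPMI. Exposed to 20 μM compound in the same medium for 48 h at 37 °C; untreated mock as control. Cells trypsinized, live cells counted by trypan blue exclusion on an automated counter. Means of three independent experiments, each in triplicate, with s.e.m.; Student's t-test, p < 0.05.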

SK-N-BE(2) [17] = assay: Inhibition of lysosomal defects in NAGLU-silenced human SK-NBE cell clones assessed as reduction in more concentrated lysosomal distribution in the perinuclear region of the cytoplasm at 20 uM incubated for 48 hrs by LAMP1 staining based indirect immunofluorescence assay; type: functional; in short: as §1
SK-N-BE(2) [18] = assay: Inhibition of lysosomal defects in NAGLU-silenced human SK-NBE cell clones assessed as dispersion of lysosomes all over the cytoplasm at 20 uM incubated for 48 hrs by LAMP1 staining based indirect immunofluorescence assay; type: functional; in short: as §1
Fibroblast [19] = assay: Inhibition of heparan sulfate accumulation on cell membrane in Sanfilippo-B patient derived human fibroblast cells at 20 uM incubated for 48 hrs by indirect immunofluorescence staining analysis; type: functional, cell-based; in short: as §2
Fibroblast [20] = assay: Inhibition of lysosomal defects in Sanfilippo-A patient derived human fibroblast cells assessed as reduction in accumulation of enlarged LAMP1-positive lysosomal structures within the cytoplasm at 20 uM incubated for 48 hrs by LAMP1 staining based indirect immunofluorescence assay; type: functional, cell-based; in short: as §2
Fibroblast [21] = assay: Inhibition of heparan sulfate accumulation on cell membrane in Sanfilippo-A patient derived human fibroblast cells at 20 uM incubated for 48 hrs by indirect immunofluorescence staining analysis; type: functional, cell-based; in short: as §2
Fibroblast [22] = assay: Inhibition of lysosomal defects in MPS-1 patient derived human fibroblast cells assessed as reduction in accumulation of enlarged LAMP1-positive lysosomal structures within the cytoplasm at 20 uM incubated for 48 hrs by LAMP1 staining based indirect immunofluorescence assay; type: functional, cell-based; in short: as §2
Fibroblast [23] = assay: Inhibition of heparan sulfate accumulation on cell membrane in MPS-1 patient derived human fibroblast cells at 20 uM incubated for 48 hrs by indirect immunofluorescence staining analysis; type: functional, cell-based; in short: as §2

Question: For `CCCCCCOCCCCCN1C[C@@H](O)[C@H](O)[C@@H](O)[C@@H]1CO.Cl`, which inhibition (SK-N-BE(2) [1]) is on record?
Answer: inactive

Question: What about the Activity (SK-N-BE(2) [2]) of the same compound?
Answer: inactive

Question: And the Activity (IB3-1 [3])?
Answer: Non-Toxic

Question: And the Activity (HaCaT [4])?
Answer: Non-Toxic

Question: What about the Activity [5] of the same compound?
Answer: Non-Toxic

Question: And the Activity (IB3-1 [6])?
Answer: Non-Toxic

Question: And the Activity (HaCaT [7])?
Answer: Non-Toxic

Question: What about the Activity [8] of the same compound?
Answer: Non-Toxic

Question: And the inhibition (SK-N-BE(2) [9])?
Answer: inactive

Question: What about the Activity (SK-N-BE(2) [10]) of the same compound?
Answer: inactive

Question: What about the inhibition (Fibroblast [11]) of the same compound?
Answer: inactive

Question: What about the inhibition (Fibroblast [12]) of the same compound?
Answer: inactive

Question: And the inhibition (Fibroblast [13])?
Answer: inactive

Question: What about the Activity (Fibroblast [14]) of the same compound?
Answer: inactive

Question: And the inhibition (HeLa [15])?
Answer: inactive

Question: And the Activity (HeLa [16])?
Answer: inactive

Question: For `CCCCCCCCCOCCCCCN1C[C@@H](O)[C@H](O)[C@@H](O)[C@@H]1CO.Cl`, which inhibition (SK-N-BE(2) [1]) is on record?
Answer: inactive

Question: What about the Activity (SK-N-BE(2) [2]) of the same compound?
Answer: inactive

Question: And the Activity (IB3-1 [3])?
Answer: Non-Toxic

Question: What about the Activity (HaCaT [4]) of the same compound?
Answer: Non-Toxic

Question: And the Activity [5]?
Answer: Non-Toxic

Question: What about the Activity (IB3-1 [6]) of the same compound?
Answer: Non-Toxic

Question: And the Activity (HaCaT [7])?
Answer: Non-Toxic

Question: And the Activity [8]?
Answer: Non-Toxic

Question: What about the inhibition (SK-N-BE(2) [9]) of the same compound?
Answer: inactive

Question: And the Activity (SK-N-BE(2) [10])?
Answer: inactive

Question: What about the inhibition (Fibroblast [11]) of the same compound?
Answer: inactive

Question: And the inhibition (Fibroblast [12])?
Answer: inactive

Question: And the inhibition (Fibroblast [13])?
Answer: inactive

Question: What about the Activity (Fibroblast [14]) of the same compound?
Answer: inactive

Question: What about the inhibition (HeLa [15]) of the same compound?
Answer: inactive

Question: And the Activity (HeLa [16])?
Answer: inactive

Question: For `CCCCCCCCCN1C[C@@H](O)[C@H](O)[C@@H](O)[C@@H]1CO.Cl`, which inhibition (SK-N-BE(2) [1]) is on record?
Answer: inactive

Question: And the Activity (SK-N-BE(2) [2])?
Answer: inactive

Question: And the Activity (IB3-1 [3])?
Answer: Non-Toxic

Question: And the Activity (HaCaT [4])?
Answer: Non-Toxic

Question: And the Activity [5]?
Answer: Non-Toxic

Question: What about the Activity (IB3-1 [6]) of the same compound?
Answer: Non-Toxic

Question: And the Activity (HaCaT [7])?
Answer: Non-Toxic

Question: What about the Activity [8] of the same compound?
Answer: Non-Toxic

Question: What about the inhibition (SK-N-BE(2) [9]) of the same compound?
Answer: inactive

Question: What about the Activity (SK-N-BE(2) [10]) of the same compound?
Answer: inactive

Question: What about the inhibition (Fibroblast [11]) of the same compound?
Answer: inactive

Question: And the inhibition (Fibroblast [12])?
Answer: inactive

Question: And the inhibition (Fibroblast [13])?
Answer: inactive

Question: And the Activity (Fibroblast [14])?
Answer: inactive

Question: What about the inhibition (HeLa [15]) of the same compound?
Answer: inactive

Question: What about the Activity (HeLa [16]) of the same compound?
Answer: inactive

Question: With `CCCCN1C[C@H](O)[C@@H](O)[C@H](O)[C@H]1CO` as the compound, how does the inhibition (SK-N-BE(2) [1]) read?
Answer: inactive

Question: What about the Activity (SK-N-BE(2) [2]) of the same compound?
Answer: inactive

Question: And the inhibition (SK-N-BE(2) [17])?
Answer: inactive

Question: What about the inhibition (SK-N-BE(2) [18]) of the same compound?
Answer: inactive

Question: What about the inhibition (Fibroblast [11]) of the same compound?
Answer: inactive

Question: What about the inhibition (Fibroblast [12]) of the same compound?
Answer: inactive

Question: What about the inhibition (Fibroblast [13]) of the same compound?
Answer: inactive

Question: And the inhibition (Fibroblast [19])?
Answer: inactive

Question: What about the Activity (Fibroblast [14]) of the same compound?
Answer: inactive

Question: What about the inhibition (Fibroblast [20]) of the same compound?
Answer: inactive

Question: And the inhibition (Fibroblast [21])?
Answer: inactive

Question: What about the inhibition (Fibroblast [22]) of the same compound?
Answer: inactive

Question: What about the inhibition (Fibroblast [23]) of the same compound?
Answer: inactive

Question: And the Activity (HeLa [16])?
Answer: inactive

Question: For `OC[C@H]1NC[C@H](O)[C@@H](O)[C@@H]1O`, which inhibition (SK-N-BE(2) [1]) is on record?
Answer: inactive

Question: What about the Activity (SK-N-BE(2) [2]) of the same compound?
Answer: inactive

Question: What about the inhibition (SK-N-BE(2) [17]) of the same compound?
Answer: inactive

Question: What about the inhibition (SK-N-BE(2) [18]) of the same compound?
Answer: inactive

Question: What about the inhibition (Fibroblast [11]) of the same compound?
Answer: inactive

Question: What about the inhibition (Fibroblast [12]) of the same compound?
Answer: inactive

Question: What about the inhibition (Fibroblast [13]) of the same compound?
Answer: inactive

Question: And the inhibition (Fibroblast [19])?
Answer: inactive

Question: And the Activity (Fibroblast [14])?
Answer: inactive

Question: And the inhibition (Fibroblast [20])?
Answer: inactive

Question: And the inhibition (Fibroblast [21])?
Answer: inactive

Question: What about the inhibition (Fibroblast [22]) of the same compound?
Answer: inactive

Question: And the inhibition (Fibroblast [23])?
Answer: inactive

Question: And the Activity (HeLa [16])?
Answer: inactive
